From ChEMBL document CHEMBL3779767, “Identification of potent and selective MTH1 inhibitors” (Bioorg Med Chem Lett, 2016)
The source made the active and inactive calls.

Key:
[1] = biological target: ALK tyrosine kinase receptor (Homo sapiens) (UniProt Q9UM73); test: Inhibition of partial length human ALK expressed in mammalian system at 1 uM
Method in brief: (§1)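 Single-point screen within a 97-kinase profiling panel, with the test compound at 1 µM.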

[2] = test system: Serine/threonine-protein kinase B-raf (Homo sapiens), P15056 [V600E]; test: Inhibition of partial length human BRAF V600E mutant expressed in mammalian system at 1 uM; method in brief: as §1
[3] = biological target: Tyrosine-protein kinase BTK (Homo sapiens) (UniProt Q06187); test: Inhibition of partial length human BTK expressed in mammalian system at 1 uM; method in brief: as §1
[4] = biological target: Cyclin-dependent kinase 3 (Homo sapiens) (UniProt Q00526); test: Inhibition of partial length human CDK3 expressed in bacterial system at 1 uM; method in brief: as §1
[5] = biological target: Cyclin-dependent kinase 7 (Homo sapiens) (UniProt P50613); test: Inhibition of partial length human CDK7 expressed in mammalian system at 1 uM; method in brief: as §1
[6] = biological target: Serine/threonine-protein kinase Chk1 (Homo sapiens) (UniProt O14757); test: Inhibition of partial length human CHEK1 expressed in bacterial system at 1 uM; method in brief: as §1
[7] = biological target: Macrophage colony-stimulating factor 1 receptor (Homo sapiens) (UniProt P07333); test: Inhibition of partial length human CSF1R expressed in bacterial system at 1 uM; method in brief: as §1
[8] = biological target: Casein kinase I isoform gamma-2 (Homo sapiens) (UniProt P78368); test: Inhibition of partial length human CSNK1G2 expressed in bacterial system at 1 uM; method in brief: as §1
[9] = biological target: Dual specificity tyrosine-phosphorylation-regulated kinase 1B (Homo sapiens) (UniProt Q9Y463); test: Inhibition of partial length human DYRK1B expressed in bacterial system at 1 uM; method in brief: as §1
[10] = biological target: Mitogen-activated protein kinase 3 (Homo sapiens) (UniProt P27361); test: Inhibition of partial length human ERK1 expressed in bacterial system at 1 uM; method in brief: as §1
[11] = biological target: Focal adhesion kinase 1 (Homo sapiens) (UniProt Q05397); test: Inhibition of partial length human FAK expressed in bacterial system at 1 uM; method in brief: as §1
[12] = biological target: Fibroblast growth factor receptor 3 (Homo sapiens) (UniProt P22607); test: Inhibition of partial length human FGFR3 expressed in bacterial system at 1 uM; method in brief: as §1
[13] = biological target: Receptor-type tyrosine-protein kinase FLT3 (Homo sapiens) (UniProt P36888); test: Inhibition of partial length human FLT3 expressed in bacterial system at 1 uM; method in brief: as §1
[14] = biological target: Inhibitor of nuclear factor kappa-B kinase subunit beta (Homo sapiens) (UniProt O14920); test: Inhibition of partial length human IKKbeta expressed in mammalian system at 1 uM; method in brief: as §1
[15] = biological target: Mast/stem cell growth factor receptor Kit (Homo sapiens) (UniProt P10721); test: Inhibition of partial length human KIT expressed in bacterial system at 1 uM
Method in brief: (§2)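 Single-concentration screen at 1 µM test concentration, run as part of a commercial binding/activity profiling panel covering 97 kinases.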

[16] = test system: Mast/stem cell growth factor receptor Kit (Homo sapiens), P10721 [D816V]; test: Inhibition of partial length human KIT D816V mutant expressed in bacterial system at 1 uM; method in brief: as §2
[17] = test system: Mast/stem cell growth factor receptor Kit (Homo sapiens), P10721 [V559D,T670I]; test: Inhibition of partial length human KIT V559D/T670I double mutant expressed in bacterial system at 1 uM; method in brief: as §2
[18] = biological target: Dual specificity mitogen-activated protein kinase kinase 1 (Homo sapiens) (UniProt Q02750); test: Inhibition of partial length human MEK1 expressed in mammalian system at 1 uM; method in brief: as §1
[19] = biological target: MAP kinase-interacting serine/threonine-protein kinase 1 (Homo sapiens) (UniProt Q9BUB5); test: Inhibition of partial length human MKNK1 expressed in mammalian system at 1 uM
Method in brief: (§3)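 Single-concentration screen across a panel of 97 kinases, with the test compound at 1 uM.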

[20] = biological target: Mitogen-activated protein kinase kinase kinase 9 (Homo sapiens) (UniProt P80192); test: Inhibition of partial length human MLK1 expressed in bacterial system at 1 uM; method in brief: as §3
[21] = biological target: Mitogen-activated protein kinase 14 (Homo sapiens) (UniProt Q16539); test: Inhibition of partial length human p38alpha expressed in bacterial system at 1 uM; method in brief: as §3
[22] = biological target: Serine/threonine-protein kinase PAK 4 (Homo sapiens) (UniProt O96013); test: Inhibition of partial length human PAK4 expressed in bacterial system at 1 uM; method in brief: as §3
[23] = biological target: Cyclin-dependent kinase 16 (Homo sapiens) (UniProt Q00536); test: Inhibition of partial length human PCTK1 expressed in mammalian system at 1 uM; method in brief: as §3
[24] = biological target: Platelet-derived growth factor receptor beta (Homo sapiens) (UniProt P09619); test: Inhibition of partial length human PDGFRbeta expressed in bacterial system at 1 uM; method in brief: as §3
[25] = biological target: Phosphatidylinositol 4-phosphate 3-kinase C2 domain-containing subunit beta (Homo sapiens) (UniProt O00750); test: Inhibition of partial length human PIK3C2beta expressed in mammalian system at 1 uM; method in brief: as §3
[26] = biological target: Phosphatidylinositol 4,5-bisphosphate 3-kinase catalytic subunit alpha isoform (Homo sapiens) (UniProt P42336); test: Inhibition of partial length human PIK3Calpha expressed in mammalian system at 1 uM; method in brief: as §3
[27] = biological target: cAMP-dependent protein kinase catalytic subunit alpha (Homo sapiens) (UniProt P17612); test: Inhibition of partial length human PKACalpha expressed in bacterial system at 1 uM; method in brief: as §3
[28] = biological target: Serine/threonine-protein kinase PLK1 (Homo sapiens) (UniProt P53350); test: Inhibition of partial length human PLK1 expressed in mammalian system at 1 uM; method in brief: as §3
[29] = biological target: RAF proto-oncogene serine/threonine-protein kinase (Homo sapiens) (UniProt P04049); test: Inhibition of partial length human RAF1 expressed in bacterial system at 1 uM; method in brief: as §3
[30] = biological target: Rho-associated protein kinase 2 (Homo sapiens) (UniProt O75116); test: Inhibition of partial length human ROCK2 expressed in mammalian system at 1 uM; method in brief: as §3
[31] = Half life in human liver microsomes; assay type: ADME
Method in brief: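 Incubated with human or mouse liver microsomes; the read-out was intrinsic clearance alongside half-life, given in hours.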

[32] = Intrinsic clearance in mouse liver microsomes; assay type: ADME
[33] = Half life in rat plasma; assay type: ADME, cell-free
Method in brief: (§4)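 Plasma stability was measured in human and rat plasma, with half-life reported in hours.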

[34] = Half life in human plasma; assay type: ADME, cell-free; method in brief: as §4
[35] = test system: NCI-H460; test: Antiproliferative activity against human NCI-H460 cells assessed as change in phenotypic response measured after prolonged treatment; assay type: functional, cell-based
[36] = test system: A549; test: Antiproliferative activity against human A549 cells assessed as change in phenotypic response measured after prolonged treatment; assay type: functional, cell-based
[37] = test system: HMEC; test: Cytotoxicity against human HMEC cells assessed as change in phenotypic response measured after prolonged treatment; assay type: cell-based
[38] = test system: MRC5; test: Cytotoxicity against human MRC5 cells assessed as change in phenotypic response measured after prolonged treatment; assay type: cell-based
[39] = test system: UOK 262; test: Antiproliferative activity against human UOK 262 cells assessed as change in phenotypic response up to 50 uM; assay type: functional, cell-based
[40] = test system: UOK 262; test: Antiproliferative activity against human UOK 262 cells assessed as change in phenotypic response measured after prolonged treatment; assay type: functional, cell-based
[41] = test system: NCI-H358; test: Antiproliferative activity against human NCI-H358 cells assessed as change in phenotypic response up to 50 uM; assay type: functional, cell-based

Mast/stem cell growth factor receptor Kit (Homo sapiens), sequence (P10721 whole entry): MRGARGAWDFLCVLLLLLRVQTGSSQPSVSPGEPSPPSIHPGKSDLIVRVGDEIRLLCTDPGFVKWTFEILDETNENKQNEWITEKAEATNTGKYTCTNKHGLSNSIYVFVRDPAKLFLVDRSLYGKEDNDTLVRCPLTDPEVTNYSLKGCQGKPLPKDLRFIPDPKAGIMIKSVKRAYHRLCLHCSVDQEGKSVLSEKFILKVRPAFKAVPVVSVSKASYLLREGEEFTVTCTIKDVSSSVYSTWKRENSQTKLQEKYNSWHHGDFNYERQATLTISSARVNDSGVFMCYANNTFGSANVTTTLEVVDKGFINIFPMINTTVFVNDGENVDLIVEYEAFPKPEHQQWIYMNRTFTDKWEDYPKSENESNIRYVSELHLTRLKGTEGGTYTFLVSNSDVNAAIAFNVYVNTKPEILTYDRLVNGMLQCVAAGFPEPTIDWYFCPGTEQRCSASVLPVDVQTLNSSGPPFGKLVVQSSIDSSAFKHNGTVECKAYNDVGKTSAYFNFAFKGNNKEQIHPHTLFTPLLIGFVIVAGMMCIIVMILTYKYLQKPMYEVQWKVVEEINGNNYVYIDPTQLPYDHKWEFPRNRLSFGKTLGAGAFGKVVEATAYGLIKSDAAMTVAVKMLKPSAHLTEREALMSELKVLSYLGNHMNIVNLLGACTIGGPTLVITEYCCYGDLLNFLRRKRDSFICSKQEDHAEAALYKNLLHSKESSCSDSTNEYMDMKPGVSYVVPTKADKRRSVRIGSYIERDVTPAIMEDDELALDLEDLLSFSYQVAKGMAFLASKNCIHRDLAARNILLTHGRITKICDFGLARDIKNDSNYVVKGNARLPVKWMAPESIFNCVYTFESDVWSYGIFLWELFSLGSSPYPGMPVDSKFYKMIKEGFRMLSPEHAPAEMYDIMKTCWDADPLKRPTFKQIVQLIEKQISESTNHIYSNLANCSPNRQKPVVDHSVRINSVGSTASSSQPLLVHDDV
Serine/threonine-protein kinase PAK 4 (Homo sapiens), sequence (O96013 whole entry, looked up): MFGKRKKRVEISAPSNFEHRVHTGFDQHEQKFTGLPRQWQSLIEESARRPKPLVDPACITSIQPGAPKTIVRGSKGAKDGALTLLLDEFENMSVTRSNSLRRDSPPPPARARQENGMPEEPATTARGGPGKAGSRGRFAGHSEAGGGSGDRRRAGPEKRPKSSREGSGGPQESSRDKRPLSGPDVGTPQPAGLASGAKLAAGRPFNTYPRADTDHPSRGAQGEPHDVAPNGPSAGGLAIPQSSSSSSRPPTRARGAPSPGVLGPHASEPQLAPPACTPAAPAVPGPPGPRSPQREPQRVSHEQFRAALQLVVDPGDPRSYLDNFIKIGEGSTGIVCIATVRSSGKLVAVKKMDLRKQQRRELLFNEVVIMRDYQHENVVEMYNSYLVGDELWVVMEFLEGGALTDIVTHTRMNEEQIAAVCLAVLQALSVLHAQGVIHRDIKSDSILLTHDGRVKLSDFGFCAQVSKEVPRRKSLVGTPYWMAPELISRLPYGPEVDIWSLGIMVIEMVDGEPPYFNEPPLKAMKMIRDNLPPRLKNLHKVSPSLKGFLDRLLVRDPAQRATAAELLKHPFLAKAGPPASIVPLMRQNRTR
Serine/threonine-protein kinase PLK1 (Homo sapiens), sequence (P53350 whole entry): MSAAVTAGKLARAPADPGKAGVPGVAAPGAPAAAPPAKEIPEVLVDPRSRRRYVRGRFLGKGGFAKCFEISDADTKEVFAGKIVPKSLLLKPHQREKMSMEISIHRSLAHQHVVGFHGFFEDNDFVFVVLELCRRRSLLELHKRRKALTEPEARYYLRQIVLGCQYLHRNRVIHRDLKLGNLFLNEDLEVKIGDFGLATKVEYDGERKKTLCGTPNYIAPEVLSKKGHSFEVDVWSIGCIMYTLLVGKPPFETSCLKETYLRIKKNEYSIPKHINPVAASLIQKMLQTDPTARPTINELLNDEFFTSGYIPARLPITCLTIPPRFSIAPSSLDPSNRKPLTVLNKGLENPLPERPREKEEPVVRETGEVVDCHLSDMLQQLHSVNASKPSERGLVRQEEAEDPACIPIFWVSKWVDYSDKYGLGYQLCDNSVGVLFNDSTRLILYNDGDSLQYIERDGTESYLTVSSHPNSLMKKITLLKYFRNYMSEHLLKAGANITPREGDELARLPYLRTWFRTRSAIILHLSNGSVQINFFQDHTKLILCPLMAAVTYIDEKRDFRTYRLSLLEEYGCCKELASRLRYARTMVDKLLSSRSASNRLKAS
Mast/stem cell growth factor receptor Kit (Homo sapiens), P10721 [D816V], sequence (P10721 whole entry D816V): as the sequence (P10721 whole entry) above, with D816V counted along it
Mitogen-activated protein kinase kinase kinase 9 (Homo sapiens), sequence (P80192 whole entry, looked up): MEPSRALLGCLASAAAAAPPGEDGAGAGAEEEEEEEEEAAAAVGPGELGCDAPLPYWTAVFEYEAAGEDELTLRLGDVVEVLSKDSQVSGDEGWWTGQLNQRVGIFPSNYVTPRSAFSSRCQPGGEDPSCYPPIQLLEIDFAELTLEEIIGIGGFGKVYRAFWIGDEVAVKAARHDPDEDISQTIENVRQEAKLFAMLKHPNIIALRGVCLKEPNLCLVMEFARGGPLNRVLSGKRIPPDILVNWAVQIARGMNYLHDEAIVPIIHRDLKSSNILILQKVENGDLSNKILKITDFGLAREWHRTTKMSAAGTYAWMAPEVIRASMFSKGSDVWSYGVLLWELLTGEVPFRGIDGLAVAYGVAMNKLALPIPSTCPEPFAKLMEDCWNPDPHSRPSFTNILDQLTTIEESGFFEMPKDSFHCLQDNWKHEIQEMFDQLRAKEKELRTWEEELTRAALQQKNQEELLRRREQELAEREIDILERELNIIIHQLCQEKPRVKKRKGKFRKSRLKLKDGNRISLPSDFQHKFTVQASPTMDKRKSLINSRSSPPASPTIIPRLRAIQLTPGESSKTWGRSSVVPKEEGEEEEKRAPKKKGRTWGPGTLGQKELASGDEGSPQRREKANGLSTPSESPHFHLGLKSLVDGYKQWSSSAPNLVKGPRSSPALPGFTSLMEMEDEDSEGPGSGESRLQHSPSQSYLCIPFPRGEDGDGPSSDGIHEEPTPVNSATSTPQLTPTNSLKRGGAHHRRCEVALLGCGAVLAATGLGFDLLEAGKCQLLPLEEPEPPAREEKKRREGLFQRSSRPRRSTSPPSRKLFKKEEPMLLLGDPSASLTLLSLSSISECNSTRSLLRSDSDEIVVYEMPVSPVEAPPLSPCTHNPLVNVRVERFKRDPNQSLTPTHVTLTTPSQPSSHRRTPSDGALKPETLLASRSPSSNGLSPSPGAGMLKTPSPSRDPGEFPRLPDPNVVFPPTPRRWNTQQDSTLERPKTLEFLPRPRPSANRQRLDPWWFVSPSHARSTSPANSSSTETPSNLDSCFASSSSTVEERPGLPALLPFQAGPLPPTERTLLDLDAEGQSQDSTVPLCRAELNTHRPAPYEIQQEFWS
Platelet-derived growth factor receptor beta (Homo sapiens), sequence (P09619 whole entry, the tested form may be a part): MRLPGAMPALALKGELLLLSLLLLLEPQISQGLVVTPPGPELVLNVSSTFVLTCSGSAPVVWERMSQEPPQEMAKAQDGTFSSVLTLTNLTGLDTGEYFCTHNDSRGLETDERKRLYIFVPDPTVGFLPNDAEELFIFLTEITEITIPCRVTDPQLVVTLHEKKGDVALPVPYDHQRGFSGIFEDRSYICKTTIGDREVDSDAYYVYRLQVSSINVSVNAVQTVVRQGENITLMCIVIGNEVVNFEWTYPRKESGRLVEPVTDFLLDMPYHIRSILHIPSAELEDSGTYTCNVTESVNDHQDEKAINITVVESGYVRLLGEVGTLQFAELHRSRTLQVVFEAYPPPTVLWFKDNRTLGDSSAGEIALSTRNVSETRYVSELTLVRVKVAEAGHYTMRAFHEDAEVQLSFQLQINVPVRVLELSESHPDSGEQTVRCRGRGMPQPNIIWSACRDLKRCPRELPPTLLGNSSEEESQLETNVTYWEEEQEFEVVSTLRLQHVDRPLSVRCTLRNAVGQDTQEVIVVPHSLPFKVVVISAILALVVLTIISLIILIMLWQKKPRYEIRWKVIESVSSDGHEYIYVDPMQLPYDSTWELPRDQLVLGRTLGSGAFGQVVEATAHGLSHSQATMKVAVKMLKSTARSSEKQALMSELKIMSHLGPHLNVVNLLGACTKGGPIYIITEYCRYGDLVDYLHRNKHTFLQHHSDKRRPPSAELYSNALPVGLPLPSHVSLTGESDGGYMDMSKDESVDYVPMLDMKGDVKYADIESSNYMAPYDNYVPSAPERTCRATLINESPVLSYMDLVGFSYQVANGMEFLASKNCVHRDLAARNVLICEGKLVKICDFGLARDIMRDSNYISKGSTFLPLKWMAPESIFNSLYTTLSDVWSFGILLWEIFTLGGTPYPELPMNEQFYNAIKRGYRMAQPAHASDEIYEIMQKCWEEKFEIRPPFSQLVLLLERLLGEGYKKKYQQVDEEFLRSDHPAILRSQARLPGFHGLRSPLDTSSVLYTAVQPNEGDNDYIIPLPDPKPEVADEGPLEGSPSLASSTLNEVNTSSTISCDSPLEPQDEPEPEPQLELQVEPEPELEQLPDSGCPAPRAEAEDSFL
Cyclin-dependent kinase 7 (Homo sapiens), sequence (P50613 whole entry): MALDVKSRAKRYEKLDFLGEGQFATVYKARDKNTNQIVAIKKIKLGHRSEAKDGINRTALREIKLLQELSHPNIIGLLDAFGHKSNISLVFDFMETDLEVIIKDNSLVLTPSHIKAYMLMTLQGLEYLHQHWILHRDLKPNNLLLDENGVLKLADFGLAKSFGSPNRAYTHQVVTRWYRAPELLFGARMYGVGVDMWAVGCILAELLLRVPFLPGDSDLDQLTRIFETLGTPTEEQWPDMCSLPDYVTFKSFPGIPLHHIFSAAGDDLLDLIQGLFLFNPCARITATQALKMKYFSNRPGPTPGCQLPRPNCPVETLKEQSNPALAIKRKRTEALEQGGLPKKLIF
Cyclin-dependent kinase 3 (Homo sapiens), sequence (Q00526 whole entry, looked up): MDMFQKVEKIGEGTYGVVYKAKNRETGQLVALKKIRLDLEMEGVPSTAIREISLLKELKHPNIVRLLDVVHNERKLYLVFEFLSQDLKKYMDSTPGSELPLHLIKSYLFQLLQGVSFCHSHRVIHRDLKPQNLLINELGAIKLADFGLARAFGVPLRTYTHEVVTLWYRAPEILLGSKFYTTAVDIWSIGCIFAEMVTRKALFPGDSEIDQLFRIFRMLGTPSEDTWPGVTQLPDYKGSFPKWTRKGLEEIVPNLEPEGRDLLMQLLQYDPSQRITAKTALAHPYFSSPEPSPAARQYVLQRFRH

Cc1cnc(N)nc1OCC(C)(C)CO
Non-toxic: Activity [37] | Activity [38]
inactive: inhibition [1] | inhibition [2] | inhibition [3] | inhibition [4] | inhibition [5] | inhibition [6] | inhibition [7] | inhibition [8] | inhibition [9] | inhibition [10] | inhibition [11] | inhibition [12] | inhibition [13] | inhibition [14] | inhibition [15] | inhibition [16] | inhibition [17] | inhibition [18] | inhibition [19] | inhibition [20] | inhibition [21] | inhibition [22] | inhibition [23] | inhibition [24] | inhibition [25] | inhibition [26] | inhibition [27] | inhibition [28] | inhibition [29] | inhibition [30] | Activity [35] | Activity [36] | Activity [39] | Activity [40] | Activity [41]
5.5 h: half-life [31]
58 h: half-life [34]
86 h: half-life [33]
60 µL/min/mg: CLH [32]
